Test results published in paper PMC4589464 (Hepatology (Baltimore, Md.), 2015).
“Also recorded” adds a separate entry of the source. Structures can show the parent of a compound that is named as a salt. Where two headings read alike, the source gives them in different places.

Experiments:
[1] = Cytotoxicity in MT-4 cells; assay type: cell-based; settings: human
in vitro = assay type: cell-based; settings: human
HIV-1NL4-3 [2] = test system: HIV-1NL4-3
HBV [3] = test system: HBV
HBV [4] = assay: microbe, parasite or virus in culture; settings: Hepatitis B virus, HepG2 2.2.15, 288 h, read-out: IC50 against Anti-HBV
[5] = test system: HBVETV-R^L180M/S202G/M204V; assay: Southern blot assay, Huh-7 cells transfected with ETV-resistant HBV plasmid; assay type: cell-based; settings: Hepatitis B virus, Huh-7, read-out: IC50 against HBVETV-R^L180M/S202G/M204V
How it was run: (§1)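 Huh-7 cells were transfected with the HBV variant-containing plasmid and cultured with a range of test compound concentrations. Core-associated HBV DNA was extracted and detected by Southern blot hybridization. IC50 was calculated from the change in signal density, generally averaged over two experiments. The fold change was taken relative to the IC50 against wild-type HBV plasmid.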

HBVADV-R^A181T/N236T = assay: Southern blot assay, Huh-7 cells transfected with ADV-resistant HBV plasmid; assay type: cell-based; settings: Hepatitis B virus, Huh-7, read-out: IC50 against HBVADV-R^A181T/N236T
How it was run: as §1

HBV^WT [6] = settings: read-out: IC50 against HBV^WT; Southern blotting assay; cited from earlier work
HBV^WT [7] = assay: Southern blot assay, Huh-7 cells transfected with pHBV^WT; assay type: cell-based; settings: Hepatitis B virus
HBV^WT [8] = assay: HBV^WT viremia in hu-liver-chimeric-uPA+/+/SCID+/+ mice; assay type: in vivo; settings: 0.02 mg/kg/day oral, 14 days; for greatest magnitude of serum HBV-DNA level reduction: HBV^WT-infected mice
[9] = test system: HBVETV-R^L180M/S202G/M204V; assay: HBVETV-R viremia in hu-liver-chimeric-uPA+/+/SCID+/+ mice; assay type: in vivo; settings: for effect on HBVETV-R^L180M/S202G/M204V viremia: 0.02 mg/kg/day oral once daily; for effect on HBVETV-R^L180M/S202G/M204V viremia / greatest magnitude of viremia reduction: 14 days; for greatest magnitude of viremia reduction: HBVETV-R-infected mice, 0.02 mg/kg/day oral, average of two mice; for difference in viremia reduction magnitude between HBV^WT and HBVETV-R^L180M/S202G/M204V: mouse model
How it was run: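 Human-liver-chimeric uPA+/+/SCID+/+ mice (SCID, uPA-transgenic, liver partly repopulated with human hepatocytes) were inoculated with the HBV variant. Dosing began 8 weeks later, once daily at 0.02 mg/kg/day for 14 days. Serum viremia was followed as log10 copies/ml change from baseline, along with serum human albumin and body weight per mouse. Livers were examined histologically at the end of dosing.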

[10] = Serum human albumin and body weight monitoring of treated HBV-infected mice; assay type: in vivo; settings: 0.02 mg/kg/day; for serum human albumin (h-albumin) levels: HBV^WT-infected mice; for body weights: treated mice, 14 days
HIV-2 strains = assay: Activity against HIV-2 strains; assay type: cell-based; settings: Table S1
HepG2 cells = assay type: cell-based; settings: up to 100 μM; for mtDNA synthesis / mtDNA levels / L-lactate levels in culture medium: 12 days culture; for mtDNA synthesis / mtDNA levels: real-time mtDNA-PCR; for viable cell numbers (MTT assay): day 5 of culture
[11] = assay type: in vivo; settings: hu-liver-chimeric mice, 14-day administration
HIV-1 = settings: read-out: in vitro anti-HIV-1 IC90 concentration; cited from earlier work
[12] = intraperitoneal administration 20 mg/kg; cited from earlier work
[13] = cited from earlier work
HIV-1NL4-3 [14] = assay: microbe, parasite or virus in culture; settings: Human immunodeficiency virus 1, MT4, read-out: IC50 against Anti-HIV-1
[15] = Huh-7, read-out: IC50 against HBV^WT
[16] = Huh-7, read-out: IC50 against HBV^WT (Southern blot)

Row | Compound | CC50 [1] [µM] | CC50 (in vitro) [µM] | S.I. with Anti-HIV-1 (CC50/IC50) (HIV-1NL4-3 [2]; MT-4 cells) | S.I. with Anti-HBV (CC50/IC50) (HBV [3]; HepG2 2.2.15 cells) | IC50 (HBV [4]) [µM] | also measured
1 | Nc1ccn([C@@H]2CS[C@H](CO)O2)c(=O)n1 [3TC, lamivudine] | > 100 | > 100 | > 340 | > 3,300 | 0.03 ± 0.01 | –
2 | Nc1nc(NC2CC2)c2ncn([C@H]3C=C[C@@H](CO)C3)c2n1 [ABC, abacavir] | > 100 | > 100 | > 170 | > 26 | 3.9 ± 1 | –
3 | CC(C)(C)C(=O)OCOP(=O)(COCCn1cnc2c(N)ncnc21)OCOC(=O)C(C)(C)C [ADV, adefovir dipivoxil] | 5.1 ± 1 | > 100 | 21 | > 500 | 0.2 ± 0.08 | IC50 [5]: 36.4 ± 23.5 µM; IC50 (HBVADV-R^A181T/N236T): 39.5 ± 13.3 µM; IC50 (HBV^WT [6]): 7.7 µM
4 | Cc1cn([C@H]2C[C@H](N=[N+]=[N-])[C@@H](CO)O2)c(=O)[nH]c1=O [AZT, 3′-azido-3′-deoxythymidine] | 30.5 ± 3.1 | > 100 | 1,020 | – | > 100 | –
5 | N#C[C@]1(CO)O[C@@H](n2cnc3c(N)nc(N)nc32)C[C@@H]1O [CAdA, 4′-C-cyano-2-amino-2′-deoxyadenosine] | 3.5 ± 1.2 | 3.8 ± 1 | 8,750 | 9,500 | 0.0004 ± 0.0002 | IC50 (HBV^WT [7]; [15]): 0.007 ± 0.01 µM; IC50 (HBV^WT [7]; [16]): 0.0072 µM; IC50 [5]: 0.07 ± 0.01 µM; IC50 (HBVADV-R^A181T/N236T): 0.09 ± 0.07 µM; effect on HBV^WT viremia (HBV^WT [8]): significantly blocked the replication of HBV; greatest magnitude of serum HBV-DNA level reduction (HBV^WT [8]): -2.9 log10 copies/ml; effect on HBVETV-R^L180M/S202G/M204V viremia [9]: significant level of viremia reduction by day 7; greatest magnitude of viremia reduction [9]: -1.4 log10 copies/ml; difference in viremia reduction magnitude between HBV^WT and HBVETV-R^L180M/S202G/M204V [9]: 30 fold; serum human albumin (h-albumin) levels [10]: moderately decreased h-albumin levels; body weights [10]: no significant difference in body weights; activity against HIV-2 strains (HIV-2 strains): potent activity against HIV-2 strains; mtDNA synthesis / mtDNA levels (HepG2 cells): significantly lowered the levels of mtDNA; L-lactate levels in culture medium (HepG2 cells): severely lowered the levels of L-lactate and viable cell numbers; viable cell numbers (MTT assay) (HepG2 cells): severely lowered the levels of L-lactate and viable cell numbers
6 | N#C[C@]1(CO)O[C@@H](n2cnc3c(=O)[nH]c(N)nc32)C[C@@H]1O [CdG, 4′-C-cyano-2′-deoxyguanosine] | 2.8 ± 0.9 | 3.2 ± 0.7 | 7,000 | 8,000 | 0.0004 ± 0.0001 | IC50 (HBV^WT [7]; [15]): 0.01 ± 0.002 µM; IC50 (HBV^WT [7]; [16]): 0.0098 µM; IC50 [5]: 0.04 ± 0.03 µM; IC50 (HBVADV-R^A181T/N236T): 0.04 ± 0.02 µM; effect on HBV^WT viremia (HBV^WT [8]): significantly blocked the replication of HBV; greatest magnitude of serum HBV-DNA level reduction (HBV^WT [8]): -2.7 log10 copies/ml; effect on HBVETV-R^L180M/S202G/M204V viremia [9]: significant level of viremia reduction by day 7; greatest magnitude of viremia reduction [9]: -1.2 log10 copies/ml; difference in viremia reduction magnitude between HBV^WT and HBVETV-R^L180M/S202G/M204V [9]: 30 fold; serum human albumin (h-albumin) levels [10]: moderately decreased h-albumin levels; body weights [10]: no significant difference in body weights; liver toxicity [11]: no significant liver toxicity or general toxicity; activity against HIV-2 strains (HIV-2 strains): potent activity against HIV-2 strains; mtDNA synthesis / mtDNA levels (HepG2 cells): significantly lowered the levels of mtDNA; L-lactate levels in culture medium (HepG2 cells): severely lowered the levels of L-lactate and viable cell numbers; viable cell numbers (MTT assay) (HepG2 cells): severely lowered the levels of L-lactate and viable cell numbers
7 | C#C[C@]1(CO)O[C@@H](n2cnc3c(N)nc(F)nc32)C[C@@H]1O [EFdA, 4′-ethynyl-2-fluoro-2′-deoxyadenosine] | 19.2 ± 5.9 | > 100 | 64,000 | > 630 | 0.16 ± 0.03 | IC90 (HIV-1): ~0.005 µM; maximal concentration [12]: 4 µg/mL; time of maximal concentration [12]: 30 min
8 | C#C[C@]1(COP(=O)(O)OP(=O)(O)OP(=O)(O)O)O[C@@H](n2cnc3c(N)nc(F)nc32)C[C@@H]1O [EFdA-TP] | – | – | – | – | – | half-life [13]: ≥ 17 h
9 | C=C1[C@H](CO)[C@@H](O)C[C@@H]1n1cnc2c(=O)[nH]c(N)nc21 [ETV, entecavir] | 39.1 ± 8.7 | > 100 | 38 | > 140,000 | 0.0007 ± 0.0002 | IC50 (HBV^WT [7]; [15]): 0.014 ± 0.008 µM; IC50 (HBV^WT [7]; [16]): 0.0141 µM; IC50 [5]: > 1 µM; IC50 (HBVADV-R^A181T/N236T): 0.18 µM; effect on HBV^WT viremia (HBV^WT [8]): viremia levels significantly went down; effect on HBVETV-R^L180M/S202G/M204V viremia [9]: completely failed to reduce; also recorded: essentially no reduction; serum human albumin (h-albumin) levels [10]: comparable decrease of h-albumin levels; body weights [10]: no significant difference in body weights; mtDNA synthesis / mtDNA levels (HepG2 cells): no reduction of mtDNA synthesis was observed; L-lactate levels in culture medium (HepG2 cells): no L-lactate level changes were identified; viable cell numbers (MTT assay) (HepG2 cells): slight and moderate decreases in the cell viability; number of HBV copies in HepG2 2.2.15 cells (HBV [3]; at 100 nM, 12-day culture, cells alone 9.0 × 10^5 copies/well): ~ 0.9 × 10^5 copies/well
10 | C#C[C@@]1(CO)C=C[C@H](n2cc(C)c(=O)[nH]c2=O)O1 [Ed4T, 2′,3′-didehydro-3′-deoxy-4′-ethynylthymidine] | > 100 | > 100 | > 380 | – | > 100 | –
11 | Nc1nc(=O)n([C@@H]2CS[C@H](CO)O2)cc1F [FTC, emtricitabine] | > 100 | > 100 | – | – | 0.02 ± 0.01 | S.I. with Anti-HIV-1 (CC50/IC50) (HIV-1NL4-3 [2]): > 430; S.I. with Anti-HBV (CC50/IC50) (HBV [3]): > 5,000; IC50 (HIV-1NL4-3 [14]): 0.23 ± 0.1 µM
12 | Cc1cn([C@@H]2C[C@@H](O)[C@H](CO)O2)c(=O)[nH]c1=O [LdT, telbivudine] | > 100 | > 100 | – | > 14,000 | 0.007 ± 0.001 | –
13 | CC(C)OC(=O)OCOP(=O)(CO[C@H](C)Cn1cnc2c(N)ncnc21)OCOC(=O)OC(C)C [TDF, tenofovir disoproxil fumarate] | – | > 100 | 70 | > 2,500 | 0.04 ± 0.01 | CC50 ([1]; MT-4 cells): 40.4 ± 11.3 µM
14 | Cc1cn([C@H]2C=C[C@@H](CO)O2)c(=O)[nH]c1=O [d4T, 2′,3′-didehydro-3′-deoxythymidine] | > 100 | > 100 | – | – | > 100 | S.I. with Anti-HIV-1 (CC50/IC50) (HIV-1NL4-3 [2]): > 150
15 | Nc1ccn([C@H]2CC[C@@H](CO)O2)c(=O)n1 [ddC, 2′,3′-dideoxycytidine] | – | > 100 | > 300 | > 130 | 0.75 ± 0.12 | CC50 ([1]; MT-4 cells): > 100 µM; mtDNA synthesis / mtDNA levels (HepG2 cells): significantly decreased mtDNA synthesis at 1 μM and beyond; L-lactate levels in culture medium (HepG2 cells): without causing any significant decrease in L-lactate amounts or viable cell numbers; viable cell numbers (MTT assay) (HepG2 cells): without causing any significant decrease in L-lactate amounts or viable cell numbers
16 | OC[C@@H]1CC[C@H](n2cnc3c(O)ncnc32)O1 [ddI, 2′,3′-dideoxyinosine] | > 100 | > 100 | – | – | 3.7 ± 0.7 | –
